Source: ChEMBL document CHEMBL4732181, “Pyrazolo[3,4-d]pyrimidine-based dual EGFR T790M/HER2 inhibitors: Design, synthesis, structure-activity relationship and biological activity as potential antitumor and anticonvulsant agents” (Eur J Med Chem, 2021)
The source made the active and inactive calls. No cut-off for these calls is given here.

Legend:
Mus musculus [1] = assay: Anticonvulsant activity against mouse model of LiCa/pilocarpine-induced status epilepticus assessed as mean power frequency at 20 mg/kg, po for 10 days by EEG method relative to control; type: functional; details: time 10 day
Method in brief: (§1)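 Male mice (20-30 g), five per group, dosed orally once daily for 10 days. Status epilepticus was then induced with LiCa (3 mEq/kg i.p.), atropine sulfate (1 mg/kg i.p.) 30 min before pilocarpine, and pilocarpine HCl (300 mg/kg i.p.) 2 h after LiCa. Normal controls received oral distilled water. Comparators were untreated SE, phenytoin and lamotrigine. One-way ANOVA with Tukey post-hoc; mean ± SD.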

Mus musculus [2] = assay: Anticonvulsant activity against mouse model of LiCa/pilocarpine-induced status epilepticus assessed as amplitude at 20 mg/kg, po for 10 days by EEG method relative to control; type: functional; details: time 10 day; method in brief: as §1
MCF7 [3] = assay: Induction of cell cycle arrest in human MCF7 cells assessed as cell accumulation at S phase at IC50 concentration after 24 hrs by propidium iodide staining based flow cytometric analysis (reference value: 42.34%); type: functional
Mus musculus [4] = assay: Anticonvulsant activity against mouse model of LiCa/pilocarpine-induced status epilepticus assessed as amplitude density at 20 mg/kg, po for 10 days by EEG method relative to control; type: functional; details: time 10 day; method in brief: as §1
[5] = biological target: T1, Receptor tyrosine-protein kinase erbB-2 (Homo sapiens, UniProt P04626); assay: Inhibition of HER2 (unknown origin) at 10 uM relative to control
Method in brief: (§2)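 Cell-free immunoassay kit measuring EGFR T790M/HER2 kinase inhibition. Percent inhibition screened at 10 µM. IC50 obtained from four concentrations (0.01-10 µM) by fitting E(%) = Emax/(1+[I]/ID50) to a dose-response curve. Mean of two independent replicates.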

Mus musculus [6] = assay: Anticonvulsant activity against mouse model of LiCa/pilocarpine-induced status epilepticus assessed as power pV2 at 20 mg/kg, po for 10 days by EEG method relative to control; type: functional; details: time 10 day; method in brief: as §1
MCF7 [7] = assay: Induction of apoptosis in human MCF7 cells assessed as increase in early apoptotic cells at IC50 concentration after 24 hrs by annexin-V-FITC/PI staining based flow cytometric analysis; type: functional
MCF7 [8] = assay: Induction of cell cycle arrest in human MCF7 cells assessed as cell increase in accumulation at G2/M phase at IC50 concentration after 24 hrs by propidium iodide staining based flow cytometric analysis; type: functional
MCF7 [9] = assay: Induction of apoptosis in human MCF7 cells assessed as decrease in Bcl-2 protein expression at IC50 concentration after 24 hrs by ELISA; type: functional
Method in brief: (§3)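 Cells treated at IC50 for 24 h and lysed in cell extraction buffer. Lysate diluted in standard diluent buffer and human caspase-3, -7, -9, Bax and Bcl-2 quantified by immunoassay kit (pg/mL). Fold change calculated against untreated control cells.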

MCF7 [10] = assay: Induction of apoptosis in human MCF7 cells assessed as increase in Bax protein expression at IC50 concentration after 24 hrs by ELISA; type: functional; method in brief: as §3
Mus musculus [11] = assay: Anticonvulsant activity against mouse model of LiCa/pilocarpine-induced status epilepticus assessed as total power density at 20 mg/kg, po for 10 days by EEG method relative to control; type: functional; details: time 10 day; method in brief: as §1
MCF7 [12] = assay: Induction of apoptosis in human MCF7 cells assessed as increase in caspace-7 protein expression at IC50 concentration after 24 hrs by ELISA; type: functional; method in brief: as §3
Mus musculus [13] = assay: Anticonvulsant activity against mouse model of LiCa/pilocarpine-induced status epilepticus assessed as alpha at 20 mg/kg, po for 10 days by EEG method relative to control; type: functional; details: time 10 day; method in brief: as §1
MCF7 [14] = assay: Induction of apoptosis in human MCF7 cells assessed as late apoptotic cells at IC50 concentration after 24 hrs by annexin-V-FITC/PI staining based flow cytometric analysis (reference value: 0.47%)
Mus musculus [15] = assay: Anticonvulsant activity against mouse model of LiCa/pilocarpine-induced status epilepticus assessed as total power at 20 mg/kg, po for 10 days by EEG method relative to control; type: functional; details: time 10 day; method in brief: as §1
MCF7 [16] = assay: Induction of apoptosis in human MCF7 cells assessed as increase in caspace-9 protein expression at IC50 concentration after 24 hrs by ELISA; type: functional; method in brief: as §3
MCF7 [17] = assay: Induction of apoptosis in human MCF7 cells assessed as increase in late apoptotic cells at IC50 concentration after 24 hrs by annexin-V-FITC/PI staining based flow cytometric analysis; type: functional
MCF7 [18] = assay: Induction of cell cycle arrest in human MCF7 cells assessed as cell accumulation at pre-G1 phase at IC50 concentration after 24 hrs by propidium iodide staining based flow cytometric analysis (reference value: 1.49%); type: functional
Mus musculus [19] = assay: Anticonvulsant activity against mouse model of LiCa/pilocarpine-induced status epilepticus assessed as delta at 20 mg/kg, po for 10 days by EEG method relative to control; type: functional; details: time 10 day; method in brief: as §1
[20] = biological target: T1, Receptor tyrosine-protein kinase erbB-2; assay: Inhibition of HER2 (unknown origin); method in brief: as §2
Mus musculus [21] = assay: Anticonvulsant activity against mouse model of LiCa/pilocarpine-induced status epilepticus assessed as theta at 20 mg/kg, po for 10 days by EEG method relative to control; type: functional; details: time 10 day; method in brief: as §1
Mus musculus [22] = assay: Anticonvulsant activity against mouse model of LiCa/pilocarpine-induced status epilepticus assessed as GSH level in brain at 20 mg/kg, po for 10 days by calorimetric method relative to control; type: functional; details: time 10 day; method in brief: as §1
WI-38 = assay: Cytotoxicity against human WI-38 cells assessed as reduction in cell viability after 48 hrs by MTT assay; type: cell-based; details: WI-38, 48 h
Method in brief: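 Cells from ATCC grown in DMEM with 10% FBS, insulin and 1% penicillin-streptomycin. Plated at 1.2-1.8 × 10,000 cells/well for 24 h, then exposed to compounds in DMSO vehicle for 48 h. MTT 0.5 mg/ml added for 2 h; absorbance read at 570 nm. Experiments run in triplicate.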

MCF7 [23] = assay: Induction of apoptosis in human MCF7 cells assessed as early apoptotic cells at IC50 concentration after 24 hrs by annexin-V-FITC/PI staining based flow cytometric analysis (reference value: 0.84%)
MCF7 [24] = assay: Induction of apoptosis in human MCF7 cells assessed as increase in Bax/Bcl-2 ratio at IC50 concentration after 24 hrs by ELISA; type: functional, cell-based; method in brief: as §3
Mus musculus [25] = assay: Anticonvulsant activity against mouse model of LiCa/pilocarpine-induced status epilepticus assessed as MDA level in brain at 20 mg/kg, po for 10 days by calorimetric method relative to control; type: functional; details: time 10 day; method in brief: as §1
Mus musculus [26] = assay: Anticonvulsant activity against mouse model of LiCa/pilocarpine-induced status epilepticus assessed as Glutamate level in brain at 20 mg/kg, po for 10 days by ELISA relative to control; type: functional; details: time 10 day; method in brief: as §1
Mus musculus [27] = assay: Anticonvulsant activity against mouse model of LiCa/pilocarpine-induced status epilepticus assessed as spectral edge frequency at 20 mg/kg, po for 10 days by EEG method relative to control; type: functional; details: time 10 day; method in brief: as §1
MCF7 [28] = assay: Induction of cell cycle arrest in human MCF7 cells assessed as cell accumulation at G2/M phase at IC50 concentration after 24 hrs by propidium iodide staining based flow cytometric analysis (reference value: 3.89%); type: functional
MCF7 [29] = assay: Induction of apoptosis in human MCF7 cells assessed as increase in caspace-3 protein expression at IC50 concentration after 24 hrs by ELISA; type: functional; method in brief: as §3
Mus musculus [30] = assay: Anticonvulsant activity against mouse model of LiCa/pilocarpine-induced status epilepticus assessed as GABA level in brain at 20 mg/kg, po for 10 days by ELISA relative to control; type: functional; details: time 10 day; method in brief: as §1
[31] = biological target: Epidermal growth factor receptor (Homo sapiens, UniProt P00533, T790M); assay: Inhibition of EGFR T790M mutant (unknown origin)
MCF7 [32] = assay: Induction of cell cycle arrest in human MCF7 cells assessed as cell accumulation at G1 phase at IC50 concentration after 24 hrs by propidium iodide staining based flow cytometric analysis (reference value: 53.77%); type: functional

T1 sequence (P04626 whole entry): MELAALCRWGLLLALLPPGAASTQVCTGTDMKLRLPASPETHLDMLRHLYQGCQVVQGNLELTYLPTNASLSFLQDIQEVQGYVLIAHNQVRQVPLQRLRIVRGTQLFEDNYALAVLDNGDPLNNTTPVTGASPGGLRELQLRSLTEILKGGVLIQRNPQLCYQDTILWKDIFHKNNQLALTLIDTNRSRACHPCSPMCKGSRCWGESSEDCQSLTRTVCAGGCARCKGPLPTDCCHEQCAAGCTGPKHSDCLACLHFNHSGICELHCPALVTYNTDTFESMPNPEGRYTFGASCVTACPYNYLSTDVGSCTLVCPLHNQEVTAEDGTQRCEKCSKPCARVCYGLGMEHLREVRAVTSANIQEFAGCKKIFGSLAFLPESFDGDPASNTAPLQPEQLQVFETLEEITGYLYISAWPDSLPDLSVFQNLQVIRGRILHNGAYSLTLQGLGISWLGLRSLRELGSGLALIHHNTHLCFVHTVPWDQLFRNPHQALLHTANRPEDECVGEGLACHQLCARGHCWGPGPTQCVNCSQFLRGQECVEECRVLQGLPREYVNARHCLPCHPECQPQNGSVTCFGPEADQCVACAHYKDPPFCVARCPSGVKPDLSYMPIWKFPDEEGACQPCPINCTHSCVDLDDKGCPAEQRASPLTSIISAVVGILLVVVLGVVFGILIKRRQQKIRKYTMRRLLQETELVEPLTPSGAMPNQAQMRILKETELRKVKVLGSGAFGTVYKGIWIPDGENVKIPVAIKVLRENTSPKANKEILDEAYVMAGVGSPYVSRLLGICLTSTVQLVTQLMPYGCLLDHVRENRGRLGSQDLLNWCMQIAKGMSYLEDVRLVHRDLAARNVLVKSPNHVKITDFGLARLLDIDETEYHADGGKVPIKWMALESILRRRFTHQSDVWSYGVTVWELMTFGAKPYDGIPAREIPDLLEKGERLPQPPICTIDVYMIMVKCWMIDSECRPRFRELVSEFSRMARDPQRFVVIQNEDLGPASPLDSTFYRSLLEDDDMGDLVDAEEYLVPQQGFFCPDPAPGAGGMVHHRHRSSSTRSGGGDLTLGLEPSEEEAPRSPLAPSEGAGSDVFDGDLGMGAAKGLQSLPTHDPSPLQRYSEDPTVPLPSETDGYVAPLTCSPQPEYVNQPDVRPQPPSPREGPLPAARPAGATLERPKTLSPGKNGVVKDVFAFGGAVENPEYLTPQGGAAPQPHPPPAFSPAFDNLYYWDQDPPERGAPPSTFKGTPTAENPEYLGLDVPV
Chain of Epidermal growth factor receptor (P00533 25-1210 T790M limits assumed): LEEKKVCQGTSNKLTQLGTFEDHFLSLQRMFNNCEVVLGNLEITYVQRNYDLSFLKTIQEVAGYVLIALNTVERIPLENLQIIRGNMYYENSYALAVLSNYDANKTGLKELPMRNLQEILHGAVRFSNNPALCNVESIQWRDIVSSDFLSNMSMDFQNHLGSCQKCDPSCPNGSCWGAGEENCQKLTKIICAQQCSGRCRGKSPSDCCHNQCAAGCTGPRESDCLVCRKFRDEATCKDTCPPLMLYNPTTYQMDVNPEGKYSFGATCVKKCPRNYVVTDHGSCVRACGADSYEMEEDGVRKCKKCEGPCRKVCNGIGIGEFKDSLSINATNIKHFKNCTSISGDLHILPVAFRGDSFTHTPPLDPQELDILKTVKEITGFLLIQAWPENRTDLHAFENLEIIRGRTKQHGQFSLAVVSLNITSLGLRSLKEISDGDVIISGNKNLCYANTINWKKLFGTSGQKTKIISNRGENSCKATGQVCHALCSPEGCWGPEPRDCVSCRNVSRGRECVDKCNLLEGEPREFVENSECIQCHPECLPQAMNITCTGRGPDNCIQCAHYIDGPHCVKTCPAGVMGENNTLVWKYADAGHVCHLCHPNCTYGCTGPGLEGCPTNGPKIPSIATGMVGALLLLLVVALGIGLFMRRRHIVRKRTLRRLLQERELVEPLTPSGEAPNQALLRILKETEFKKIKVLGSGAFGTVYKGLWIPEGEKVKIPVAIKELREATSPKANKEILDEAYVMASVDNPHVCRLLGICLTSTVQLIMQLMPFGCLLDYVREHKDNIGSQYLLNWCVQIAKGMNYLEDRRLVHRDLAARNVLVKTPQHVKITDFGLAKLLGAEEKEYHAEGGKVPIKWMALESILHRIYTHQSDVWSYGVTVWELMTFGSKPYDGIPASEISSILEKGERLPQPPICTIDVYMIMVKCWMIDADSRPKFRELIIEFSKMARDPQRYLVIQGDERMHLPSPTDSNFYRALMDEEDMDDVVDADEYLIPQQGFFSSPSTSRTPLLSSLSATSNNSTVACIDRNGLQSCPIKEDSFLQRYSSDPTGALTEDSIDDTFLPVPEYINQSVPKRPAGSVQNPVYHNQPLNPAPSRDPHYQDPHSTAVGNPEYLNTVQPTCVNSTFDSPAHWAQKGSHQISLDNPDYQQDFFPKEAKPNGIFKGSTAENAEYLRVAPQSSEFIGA

Question: Which results are given for `COc1ccc(/C=C2/N=C(c3ccc(Cl)cc3)N(C(=O)Cc3nc4c(c(C)nn4-c4ccccc4)c(=O)[nH]3)NC2=O)cc1`?
Answer: Activity (Mus musculus [1]): -28.59%; Activity (Mus musculus [2]): 47.56%; Activity (MCF7 [3]): 28.34%; Activity (Mus musculus [4]): 67.48%; inhibition [5]: 86.7%; Activity (Mus musculus [6]): 132.38%; fold change (FC) (MCF7 [7]): 5.6; fold change (FC) (MCF7 [8]): 11.97; fold change (FC) (MCF7 [9]): 3.4; fold change (FC) (MCF7 [10]): 5.6; Activity (Mus musculus [11]): 174.78%; fold change (FC) (MCF7 [12]): 7.9; Activity (Mus musculus [13]): 28.04%; Activity (MCF7 [14]): 13.9%; Activity (Mus musculus [15]): 13.12%; fold change (FC) (MCF7 [16]): 22.9; fold change (FC) (MCF7 [17]): 29.5; Activity (MCF7 [18]): 22.12%; Activity (Mus musculus [19]): 258.15%; IC50 [20]: 866 nM; Activity (Mus musculus [21]): 55.17%; Activity (Mus musculus [22]): 179.51%; IC50 (WI-38): 54.9 nM; Activity (MCF7 [23]): 4.98%; Activity (MCF7 [24]): Active; Activity (Mus musculus [25]): -50%; Activity (Mus musculus [26]): -36.07%; Activity (Mus musculus [27]): -20.21%; Activity (MCF7 [28]): 46.57%; fold change (FC) (MCF7 [29]): 12; Activity (Mus musculus [30]): 71.54%; IC50 [31]: 227 nM; Activity (MCF7 [32]): 25.09%
